HIV Env fusion: HIV envelope-mediated fusion inhibition. HeLa-JRFL Env/CEM21 cell fusion, luciferase. hit rate 1.1% among 360,000. inhibition, % at 12.3 µM;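 active means mean replicate inhibition score of at least 50 and every replicate individually at or above 50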
S100A4 inh HTS: inhibitors of human S100A4 binding to myosin IIA peptide. P26447. S100A4/TAMRA-MyoIIA peptide fluorescence polarization. inhibition, % at 10.7 µM. hit rate 0.14% among 360,000. AID 652163;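 active means mean inhibition of at least 70% across replicates, with every replicate also reaching that level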
Target sequence (P26447 whole entry, looked up): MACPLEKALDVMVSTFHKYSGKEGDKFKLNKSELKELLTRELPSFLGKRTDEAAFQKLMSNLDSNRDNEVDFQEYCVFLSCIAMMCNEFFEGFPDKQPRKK
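Assay system: human S100A4 monomer with TAMRA-labelled myosin IIA peptide / Buffer or medium: Calcium-containing HEPES buffer, pH 7.2 / Reagent: TAMRA-labelled myosin IIA heavy-chain peptide probe, 5 nM / Compound: one dose per compound / Timing: polarization read 5 min after assay mix addition, stable 5–60 min / Benchmarks: neutral control DMSO, positive control TFP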
rRNA inh HTS: inhibitors of bacterial rRNA selective over humanized ribosomes; GFP signal change (wild-type ribosome), % (no concentration beside the values); hit rate 1.6% among 350,000; AID 720706; E. coli WT GFP vs humanized-ribosome RFP mutants, fluorescence, 24 h; active compounds read low; DMSO median 0, no signal -100;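 active means significant combined selectivity score with lowered wild-type GFP, culture density cut under 30%, mutant RFP and density less affected; inactive means any of these conditions unmet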
miR122 inh: blocks miR-122 activity in Huh7 sensor cells. Huh7 miR-122 Renilla luciferase sensor, 48 h; neutral wells = 0, positive control = 100. activation (reporter increase), % at 12.5 µM. hit rate 0.3% among 340,000. AID 602342;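 active means mean replicate activation score at least 90 and every replicate individually at or above 90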;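 further: higher luciferase means less miR-122 activity so hits act as miR-122 inhibitors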
FN deposit inh: fibronectin deposition inhibition | inhibition, % at 12.6 µM | hit rate 0.086% among 350,000 | AH1F fibroblasts, Alexa488-fibronectin deposition fluorescence, overnight | AID 743247;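 active means mean inhibition across replicates of 30% or more, regardless of how many single replicates reach that level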
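Measured by – fluorescence 485/525 nm · System – AH1F fibroblast monolayer, labelled fibronectin deposition · Amount – 10000 cells per well · Buffer or medium – serum-reduced DMEM (2% serum) · Doses – single dose, pinned · Also added – fluorescent fibronectin at 24 nM final · Schedule – 1 h cell attachment, overnight exposure to compound and label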
Vif inh: inhibitors of HIV Vif | HEK293T cells, Vif self-association by quenched fluorescence, imaging, 24 h | inhibition, % at 7.49 µM | hit rate 0.35% among 340,000; in the data active means inhibition above about 50%, passing the limit was not always enough
Of the large screens only hits and unclear results are named; the others gave an inactive call; ! = not active in a repeat; [ ] = another dose, or the depositor's remark. An excerpt weighted towards active compounds, which were near 2.6% of everything screened.

COc1ccc(C2CC(=O)C=C(NCc3ccc4c(c3)OCO4)C2)cc1 (stereo unspecified)	rRNA inh HTS -23.9 (no result: miR122 inh)
Cc1noc(C)c1S(=O)(=O)N(C)C[C@@H]1Oc2ccc(NC(=O)Nc3cccc4ccccc34)cc2CC(=O)N([C@@H](C)CO)C[C@H]1C	none (no result: Vif inh)
O=C(CCCCn1c(=O)[nH]c2ccccc2c1=O)N1CCN(c2cccc(C(F)(F)F)c2)CC1	HIV Env fusion 83.3 (no result: S100A4 inh HTS, rRNA inh HTS, Vif inh)
Cc1cc(C)c(S(=O)(=O)/N=C2\C=C(Nc3ccc(C(=O)O)cc3)C(=O)c3ccccc32)c(C)c1	HIV Env fusion 72.8
Cc1ccc(S(=O)(=O)Nc2cccc(-n3cnnn3)c2)cc1C	none
O=C(N/N=C/c1ccc(Cl)cc1Cl)c1ccc2nc[nH]c2c1	rRNA inh HTS -18
NS(=O)(=O)c1ccc(NC(=O)COC(=O)/C(=C/c2cccs2)c2cccs2)cc1	rRNA inh HTS -18.4
COC(=O)C1=C(C)N(Cc2ccc(Cl)cc2)C(=S)NC1c1ccc(Br)cc1 (stereo unspecified)	HIV Env fusion 56 (no result: miR122 inh, Vif inh)
C[C@H]1CN([C@@H](C)CO)C(=O)Cc2cc(NC(=O)Cc3cn(C)c4ccccc34)ccc2O[C@@H]1CN(C)C(=O)Nc1ccccc1	none (no result: FN deposit inh, Vif inh)
COc1ccc(NC(=O)Nc2ccc3c(c2)C(=O)N([C@H](C)CO)C[C@H](C)[C@H](CN(C)Cc2ccc(Cl)c(Cl)c2)OCCCC[C@@H](C)O3)cc1	none (no result: FN deposit inh, Vif inh)
COc1ccc(NC(=O)CCCC2CCCCC2)cc1S(=O)(=O)N1CCCCC1	none (no result: rRNA inh HTS, miR122 inh)
CC(C)Oc1cc(NC(=O)CSCC(=O)Nc2cccc(C(F)(F)F)c2)c(Cl)cc1Cl	HIV Env fusion 62 (no result: FN deposit inh)
O=C1CN(C(=O)c2ccc(Br)o2)C(c2ccc(F)cc2)c2cc(Cl)ccc2N1 (stereo unspecified)	HIV Env fusion inconclusive (no result: S100A4 inh HTS, rRNA inh HTS)
COc1ccc(N2CCN(C(=O)c3ccc(Br)cc3)CC2)c([N+](=O)[O-])c1	rRNA inh HTS -24 (no result: miR122 inh)
CC(=O)Oc1ccc(N(C(C)=O)S(=O)(=O)c2ccccc2)c2ccccc12	none
O=C(NC[C@H]1N[C@H](CO)[C@@H]1c1ccccc1)C1CCCC1	miR122 inh 125[16.7 µM] (no result: HIV Env fusion, FN deposit inh, Vif inh)
CS(=O)(=O)N1CCCCC1c1cc(C(=O)Nc2cccc3c2CCCC3)no1 (stereo unspecified)	none
CSCCC(=O)NC1CC(C)(C)Cc2c1cnn2-c1ccccc1C (stereo unspecified)	none
C[C@H](NC(=O)C[C@@H]1C[C@@H]2c3cc(NC(=O)CN(C)C)ccc3O[C@@H]2[C@H](CO)O1)c1ccccc1	none (no result: Vif inh)
COc1ccc(CCN2C(=S)NC3CC2(C)Oc2ccc([N+](=O)[O-])cc23)cc1OC (stereo unspecified)	HIV Env fusion 59 (no result: S100A4 inh HTS, rRNA inh HTS)
CCOc1cc(C)c(S(=O)(=O)Nc2ccc(F)cc2)cc1C	miR122 inh 304 (no result: S100A4 inh HTS, rRNA inh HTS)
COc1ccccc1CNC(=O)C[C@H]1CC[C@@H]2[C@H](COC[C@H](O)CN2C(=O)Nc2ccc(C(F)(F)F)cc2)O1	none (no result: HIV Env fusion, Vif inh)
CC(=O)C1=C(C)N(Cc2ccc(Br)cc2)C(=S)NC1c1cccc(Cl)c1 (stereo unspecified)	HIV Env fusion 70 (no result: miR122 inh, Vif inh)
COc1ccc(S(=O)(=O)Nc2ccc3c(c2)C(=O)N([C@H](C)CO)C[C@@H](C)[C@H](CN(C)Cc2ccc4c(c2)OCO4)OCCCC[C@H](C)O3)cc1	none (no result: Vif inh)
O=C(CNC(=O)c1cccs1)OCc1ccc(Cl)cc1	none
O=C(C[C@H]1C=C[C@H](NC(=O)C2CC2)[C@@H](CO)O1)NCc1ccccc1Cl	none (no result: Vif inh)
N#C/C(=C/c1ccc(OCc2ccc(C(=O)O)cc2)c(Br)c1)c1cccc(F)c1	rRNA inh HTS -27
CNC(=O)C1CCC(=O)N1Cc1ccccc1Cl (stereo unspecified)	none (no result: S100A4 inh HTS, rRNA inh HTS)
COc1ccc(CN(C)C[C@H]2OCCCC[C@@H](C)Oc3ccc(NC(=O)NC4CCCCC4)cc3C(=O)N([C@H](C)CO)C[C@H]2C)cc1	none (no result: Vif inh)
C[C@H](CO)N1C[C@H](C)[C@@H](CN(C)Cc2ccc(C(=O)Nc3ccccc3N)cc2)OCCCC[C@H](C)Oc2ccc(N(C)C)cc2C1=O	none (no result: HIV Env fusion, S100A4 inh HTS, miR122 inh, FN deposit inh, Vif inh)
COc1ccc(NC(=O)N2CC3(C2)CN(CC2CC2)[C@H](CO)c2c3c3ccc(OC)cc3n2C)cc1	none (no result: HIV Env fusion, miR122 inh, FN deposit inh, Vif inh)
COc1ccc2c3c([nH]c2c1)[C@H](CO)N(Cc1ccncc1)CC31CN(C(=O)c2cccnc2)C1	none (no result: HIV Env fusion, S100A4 inh HTS, miR122 inh, FN deposit inh, Vif inh)
Cc1noc(C)c1NC(=O)Nc1cccc2c1O[C@@H](CN(C)C(=O)Nc1ccc3c(c1)OCO3)[C@@H](C)CN([C@H](C)CO)C2=O	rRNA inh HTS -28!
C[C@@H]1CN([C@H](C)CO)C(=O)c2c(c3ccccc3n2C)-c2ccccc2CO[C@@H]1CN(C)C(=O)Nc1ccccc1C(F)(F)F	Vif inh 53.0
COc1ccccc1-c1ccc2c(c1)C(C)(Cc1cccc(F)c1)C(=O)N2 (stereo unspecified)	HIV Env fusion 73
COc1ccc2c3c(n(C)c2c1)[C@@H](CO)N(C(=O)CN1CCOCC1)CC31CCN(C(C)=O)CC1	none (no result: HIV Env fusion, miR122 inh, FN deposit inh, Vif inh)
Cc1ccc(CNS(=O)(=O)c2ccc3c(c2)NC(=O)C(C)S3)cc1 (stereo unspecified)	rRNA inh HTS -34
NC(=O)c1sc2nc(-c3ccccc3)ccc2c1N	Vif inh 61.3
Cc1ccc(S(=O)(=O)N[C@@H]2CC[C@@H](CCn3cc(C(C)C)nn3)O[C@@H]2CO)cc1	none (no result: miR122 inh, FN deposit inh, Vif inh)
COCC#Cc1ccc2c(c1)O[C@H](CN(C)Cc1ccc3c(c1)OCO3)[C@@H](C)CN([C@@H](C)CO)S2(=O)=O	miR122 inh 108.7[16.7 µM] (no result: FN deposit inh, Vif inh)
Nc1nonc1C(=O)N1CCCC1	miR122 inh 247 (no result: FN deposit inh)
COc1ccc(C2=NNC(c3cccnc3)=Nc3ccc(OC)cc32)cc1	none (no result: miR122 inh)
O=C(COc1cccc2cccnc12)N/N=C/c1ccc(O)cc1	none (no result: FN deposit inh)
CC(C)CC#Cc1ccc2c(c1)O[C@H](CN(C)S(=O)(=O)c1ccc(F)cc1)[C@H](C)CN([C@@H](C)CO)S2(=O)=O	HIV Env fusion 61[16.7 µM] (no result: Vif inh)
C/C(=N\OC(=O)c1c(-c2ccccc2Cl)noc1C)c1ccncc1	rRNA inh HTS -23 (no result: miR122 inh, FN deposit inh)
CCc1ccc(/C=C\C(=O)N2CCCC2)cc1	rRNA inh HTS -19

Assay outcomes from PubChem BioAssay.
